Measured values published in ChEMBL document CHEMBL1121584, “Soft drugs. 3. A new class of anticholinergic agents” (J Med Chem, 1980).
Blank lines part the entries; values can stand above or below the compound they belong to.

Assays:
Felis catus [1] = organism: Felis catus; assay: acetylcholine antagonist effect of compound on cat blood pressure at concentration 5.7*10e-7 in 3 min; type: functional
Outline: (§1)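 Adult cats under ip α-chloralose (80 mg/kg) plus pentobarbitone (6 mg/kg), bilaterally vagotomized and artificially respired. Carotid blood pressure was recorded. An iv acetylcholine dose giving 70–80% of maximal vasodepressor response was used. After iv test drug, acetylcholine responses were checked at 1 min and then every 2–3 min and expressed as % of control. Doses were given in mol/kg, escalating after recovery.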

Felis catus [2] = organism: Felis catus; assay: acetylcholine antagonist effect of compound on cat blood pressure at concentration 5.7*10e-7 in 15 min; type: functional; outline: as §1
Felis catus [3] = assay: acetylcholine antagonist effect of compound on cat blood pressure at concentration 5.7*10e-8 mol/kg in 1 min; type: functional; outline: as §1
Felis catus [4] = organism: Felis catus; assay: acetylcholine antagonist effect of compound on cat blood pressure at concentration 5.7*10e-8 in 8 min; type: functional
Outline: (§2)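 Adult cats anesthetized ip with α-chloralose (80 mg/kg) plus sodium pentobarbitone (6 mg/kg), bilaterally vagotomized, artificially respired. Carotid arterial pressure recorded. Drugs given iv via brachial vein. Acetylcholine dose giving 70-80% of maximal vasodepressor response used throughout. Test drug injected, acetylcholine response checked 1 min later, then every ~2-3 min. Value is % of control vasodepressor response to acetylcholine.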

Felis catus [5] = organism: Felis catus; assay: acetylcholine antagonist effect of compound on cat blood pressure at concentration 5.7*10e-7 in 9 min; type: functional; outline: as §1
Felis catus [6] = organism: Felis catus; assay: acetylcholine antagonist effect of compound on cat blood pressure at concentration 5.7*10e-8 in 10 min; type: functional; outline: as §1
Felis catus [7] = organism: Felis catus; assay: acetylcholine antagonist effect of compound on cat blood pressure at concentration 5.7*10e-7 in 6 min; type: functional; outline: as §1
Felis catus [8] = organism: Felis catus; assay: acetylcholine antagonist effect of compound on cat blood pressure at concentration 5.7*10e-7 in 18 min; type: functional; outline: as §1
Felis catus [9] = organism: Felis catus; assay: acetylcholine antagonist effect of compound on cat blood pressure at concentration 5.7*10e-7 in 24 min; type: functional; outline: as §1
Cavia porcellus [10] = organism: Cavia porcellus; assay: Antihistamine activity was measured by the guinea pig ileum test.; type: functional; settings: for Kb: Cavia porcellus, Ileum, read-out: pA2 (converted)
Outline: (§3)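 Guinea pig ileum strips, McEwan's solution, Carbogen, 37 °C, 1 g tension. Cumulative histamine concentration-response curves were recorded before and after 15–20 min equilibration with rising antagonist concentrations. pA2 came from dose ratios of mean curves.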

Felis catus [11] = organism: Felis catus; assay: acetylcholine antagonist effect of compound on cat blood pressure at concentration 5.4*10e-8 in 2 min
Cavia porcellus [12] = organism: Cavia porcellus; assay: Anticholinergic activity was measured by the guinea pig ileum test.; type: functional; settings: for Kb: Cavia porcellus, Ileum, read-out: pA2 (converted)
Outline: (§4)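 Guinea pig whole ileum strips in McEwan's solution, gassed with O2/CO2 95:5, 37 °C organ bath, 1 g tension. Cumulative acetylcholine concentration-response curves were run to constancy, then repeated after 15–20 min equilibration with increasing antagonist concentrations. Mean curves gave dose ratios, from which competitive antagonism and pA2 were derived.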

Felis catus [13] = organism: Felis catus; assay: acetylcholine antagonist effect of compound on cat blood pressure at concentration 5.7*10e-7 in 1 min; type: functional; outline: as §1
Felis catus [14] = organism: Felis catus; assay: acetylcholine antagonist effect of compound on cat blood pressure at concentration 5.7*10e-8 in 6 min; type: functional; outline: as §2
Felis catus [15] = organism: Felis catus; assay: acetylcholine antagonist effect of compound on cat blood pressure at concentration 5.7*10e-8 in 4 min; type: functional; outline: as §2
Felis catus [16] = organism: Felis catus; assay: acetylcholine antagonist effect of compound on cat blood pressure at concentration 5.7*10e-7 in 21 min; type: functional; outline: as §1
Felis catus [17] = organism: Felis catus; assay: acetylcholine antagonist effect of compound on cat blood pressure at concentration 5.7*10e-7 in 12 min; type: functional; outline: as §1
[18] = Half life period was measured at 7.4 pH from d[acid]/dt.; type: ADME; settings: pH 7.4
Outline: (§5)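 Chemical hydrolysis in 0.5 M potassium phosphate, pH 7.4, 37 °C. Rate was followed by appearance of the acid product or loss of the quaternary salt. Where salt contained amine hydrochloride, initial concentration was taken from final acid after complete hydrolysis. Half-life was estimated from both where resolved.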

[19] = The hydrolytic kinetics expressed as Kobs was measured at 7.4 pH at 37 degree C; type: ADME; settings: pH 7.4; outline: as §5
Cavia porcellus [20] = organism: Cavia porcellus; assay: Antihistamine activity was measured by the guinea pig ileum test; c = NA means no activity found at the doses used.; type: functional; outline: as §3
[21] = Cholinergic potency was expressed in terms of relative activity vs acetylcholine; c = NA means no activity found at the doses used.; type: functional
Felis catus [22] = organism: Felis catus; assay: acetylcholine antagonist effect of compound on cat blood pressure at concentration 5.7*10e-7 in 22 min; type: functional; outline: as §1
Felis catus [23] = organism: Felis catus; assay: acetylcholine antagonist effect of compound on cat blood pressure at concentration 5.7*10e-7 in 37 min; type: functional; outline: as §1
Cavia porcellus [24] = organism: Cavia porcellus; assay: Anticholinergic activity was measured by the guinea pig ileum test; type: functional; settings: read-out: pA2 (converted); outline: as §4
Felis catus [25] = organism: Felis catus; assay: acetylcholine antagonist effect of compound on cat blood pressure at concentration 5.7*10e-7 in 27 min; type: functional; outline: as §1
Felis catus [26] = organism: Felis catus; assay: acetylcholine antagonist effect of compound on cat blood pressure at concentration 5.7*10e-8 in 3 min; type: functional; outline: as §1
Felis catus [27] = organism: Felis catus; assay: acetylcholine antagonist effect of compound on cat blood pressure at concentration 5.7*10e-8 in 7 min; type: functional; outline: as §2
Felis catus [28] = organism: Felis catus; assay: acetylcholine antagonist effect of compound on cat blood pressure at concentration 5.7*10e-8 in 5 min; type: functional; outline: as §2
Felis catus [29] = organism: Felis catus; assay: acetylcholine antagonist effect of compound on cat blood pressure at concentration 5.7*10e-8 in 9 min; type: functional; outline: as §2
Felis catus [30] = organism: Felis catus; assay: acetylcholine antagonist effect of compound on cat blood pressure at concentration 5.7*10e-7 in 31 min; type: functional; outline: as §1
Cavia porcellus [31] = organism: Cavia porcellus; assay: Anticholinergic activity was measured by the guinea pig ileum test; c = NA means no activity found at the doses used.; type: functional; outline: as §4
[32] = Cholinergic potency was expressed in terms of relative activity vs acetylcholine.; type: functional

SMILES: CC[N+](CC)(CC)COC(=O)C(c1ccccc1)C1CCCCC1.[Cl-] (stereo not given)
- Response (Felis catus [1]): 0%
- Response (Felis catus [2]): 60%
- Response (Felis catus [3]): 0%
- Response (Felis catus [4]): 83%
- Response (Felis catus [5]): 0%
- Response (Felis catus [6]): 100%
- Response (Felis catus [7]): 0%
- Response (Felis catus [8]): 78%
- Response (Felis catus [9]): 100%
- Kb (Cavia porcellus [10]): 2000 nM
- Response (Felis catus [11]): 0%
- Kb (Cavia porcellus [12]): 2.51 nM
- Response (Felis catus [13]): 0%
- Response (Felis catus [14]): 67%
- Response (Felis catus [15]): 50%
- Response (Felis catus [16]): 93%
- Response (Felis catus [17]): 43%

SMILES: CC1CCC[N+]1(C)COC(=O)C(c1ccccc1)C1CCCC1 (stereo not given)
- Kb (Cavia porcellus [10]): 12.6 nM
- Kb (Cavia porcellus [12]): 0.501 nM

- half-life [18]: 3840 min
- K obs [19]: 0.000181 min⁻¹
SMILES: C[N+]1(COC(=O)C2(c3ccccc3)CCCC2)CCCC1.[Cl-]
- pA2 (Cavia porcellus [20]): No activity
- Kb (Cavia porcellus [12]): 50.1 nM

SMILES: CC[N+](CC)(CC)COC(=O)C1(c2ccccc2)CCCC1
- pA2 (Cavia porcellus [20]): No activity
- Kb (Cavia porcellus [12]): 79.4 nM

SMILES: Cn1cc[n+](COC(=O)C23CC4CC(CC(C4)C2)C3)c1
- Kb (Cavia porcellus [10]): 5010 nM
- Activity [21]: No activity
- Kb (Cavia porcellus [12]): 2000 nM

- half-life [18]: 1920 min
- K obs [19]: 0.000361 min⁻¹
SMILES: CC[N+](CC)(CC)COC(=O)C(c1ccccc1)C1CCCC1.[Cl-] (stereo not given)
- Response (Felis catus [22]): 65%
- Response (Felis catus [1]): 0%
- Response (Felis catus [2]): 36%
- Response (Felis catus [3]): 0%
- Response (Felis catus [23]): 100%
- Kb (Cavia porcellus [24]): 7.94 nM
- Response (Felis catus [7]): 0%
- Response (Felis catus [8]): 55%
- Response (Felis catus [25]): 73%
- Response (Felis catus [26]): 18%
- Response (Felis catus [27]): 82%
- Response (Felis catus [28]): 55%
- Response (Felis catus [29]): 100%
- Response (Felis catus [13]): 0%
- Response (Felis catus [17]): 18%
- Response (Felis catus [30]): 95%

- half-life [18]: 3600 min
- K obs [19]: 0.000193 min⁻¹
SMILES: CC(C(=O)OC[N+]1(C)CCCC1)(c1ccccc1)c1ccccc1.[Cl-]
- pA2 (Cavia porcellus [20]): No activity
- Kb (Cavia porcellus [12]): 3.98 nM

SMILES: Cn1cc[n+](COC(=O)C(c2ccccc2)C2CCCC2)c1 (stereo not given)
- Kb (Cavia porcellus [10]): 501 nM
- Kb (Cavia porcellus [12]): 15.8 nM

- half-life [18]: 1260 min
- K obs [19]: 0.00055 min⁻¹
SMILES: CC[N+](CC)(CC)COC(=O)C1(c2ccccc2)CC1.[Cl-]
- pA2 (Cavia porcellus [31]): No activity

SMILES: CCC(C)C(=O)OC[N+]12CCC(CC1)C(OC(C)=O)C2 (stereo not given)
- pA2 (Cavia porcellus [31]): No activity
- Activity [32]: 1

- half-life [18]: 1020 min
- K obs [19]: 0.00068 min⁻¹
SMILES: C[N+]1(COC(=O)C2(c3ccccc3)CC2)CCCC1.[Cl-]
- pA2 (Cavia porcellus [20]): No activity
- Kb (Cavia porcellus [12]): 1580 nM

SMILES: CCC(C)C(=O)OC[N+]1(C)CCCC1 (stereo not given)
- Kb (Cavia porcellus [10]): 2510 nM
- pA2 (Cavia porcellus [31]): No activity

SMILES: CC(=O)OC1C[N+]2(COC(=O)C(c3ccccc3)C3CCCC3)CCC1CC2.[Cl-] (stereo not given)
- pA2 (Cavia porcellus [10]): 5.7
- pA2 (Cavia porcellus [12]): 8.6
